The source of these data is ChEMBL document CHEMBL3232813, “The identification, analysis and structure-based development of novel inhibitors of 6-hydroxymethyl-7,8-dihydropterin pyrophosphokinase” (Bioorg Med Chem, 2014).

Assay [1] addresses T1, 2-amino-4-hydroxy-6-hydroxymethyldihydropteridine pyrophosphokinase (Escherichia coli (strain K12)) (UniProt P26281).
T1 sequence (whole entry): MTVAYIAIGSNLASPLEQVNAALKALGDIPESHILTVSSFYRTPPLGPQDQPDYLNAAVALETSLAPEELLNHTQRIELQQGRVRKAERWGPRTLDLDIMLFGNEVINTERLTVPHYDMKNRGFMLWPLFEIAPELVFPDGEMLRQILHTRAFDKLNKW
Put plainly: Inhibition of GST-tagged Escherichia coli HPPK expressed in Escherichia coli using 6-hydroxymethyl-7,8-dihydropterin hydrochloride as substrate at 250 uM after 20 mins by luminescence assay. In a few lines: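 GST tag cleaved from E. coli HPPK; 5 ng enzyme used. Reaction contained 0.75 µM dihydropterin substrate, 0.75 µM ATP, 100 mM Tris-HCl pH 8.5, 10 mM MgCl2, 10 mM BME, 0.01% Tween 20, 0.01% BSA and 5% DMSO. Compound present at 250 µM. Ran 20 min at 23 °C. Unconsumed ATP read by Kinase-Glo luminescence and reported as % inhibition.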

Assay [2] concerns the target T2, 2-amino-4-hydroxy-6-hydroxymethyldihydropteridine pyrophosphokinase (Escherichia coli (strain K12), UniProt P26281).
T2 sequence (P26281 whole entry): T1 sequence (whole entry)
Put plainly: Binding affinity to GST-tagged Escherichia coli HPPK expressed in Escherichia coli by SPR assay based alternative equilibrium affinity method in presence of AMP-CPP. A digest of the protocol: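 E. coli HPPK expressed as a GST fusion, with the tag removed by thrombin. Minimally biotinylated and captured on a neutravidin chip. SPR run at 20 °C in 20 mM Tris pH 8.5, 100 mM NaCl, 10 mM MgCl2, 1 mM TCEP, 10% glycerol, 5% DMSO, with 2 µM AMPCPP. Compounds injected as a 3-fold series from 100 µM at 80 µL/min. Data double-referenced and fitted to a 1:1 model.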
On the technique in general: In SPR one partner is held on a chip, and binding of the other changes the refractive index at the surface.

Assay [3] concerns the target T2, 2-amino-4-hydroxy-6-hydroxymethyldihydropteridine pyrophosphokinase. Put plainly: Inhibition of GST-tagged Escherichia coli HPPK expressed in Escherichia coli using 6-hydroxymethyl-7,8-dihydropterin hydrochloride as substrate after 20 mins by luminescence assay. A digest of the protocol:
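GST tag cleaved from E. coli HPPK; 5 ng enzyme used. Reaction contained 0.75 µM dihydropterin substrate, 0.75 µM ATP, 100 mM Tris-HCl pH 8.5, 10 mM MgCl2, 10 mM BME, 0.01% Tween 20, 0.01% BSA and 5% DMSO. Ran 20 min at 23 °C. Remaining ATP read by Kinase-Glo luminescence.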

In assay [4] the target is T1, 2-amino-4-hydroxy-6-hydroxymethyldihydropteridine pyrophosphokinase (Escherichia coli (strain K12)). Put plainly: Binding affinity to GST-tagged Escherichia coli HPPK expressed in Escherichia coli by SPR assay in absence of AMP-CPP. In a few lines:
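Thrombin-cleaved EcHPPK (GST removed), minimally biotinylated and captured (~3000–3700 RU) on a neutravidin chip. SPR at 20 °C, no AMPCPP, in 20 mM Tris pH 8.5, 100 mM NaCl, 10 mM MgCl2, 1 mM TCEP, 0.005% Tween20, 10% glycerol, 5% DMSO. Compounds run as 3-fold dilution series. Data double-referenced, solvent-corrected, fitted to a 1:1 model for K_D.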

Assay [5] shares this target. Put plainly: Binding affinity to GST-tagged Escherichia coli HPPK expressed in Escherichia coli by ITC method. (In general: In ITC the heat of successive injections is recorded.)

Each structure is given as a SMILES string. Calls of active or inactive are those of the source. The rule behind the calls is not given here. Some results are limits rather than exact numbers.

As usually defined, the inhibition is the share of the control response that was lost under treatment. A higher inhibition goes with strong suppression. Broadly, the Kd is the equilibrium constant for the complex coming apart. By IC50 is commonly meant the concentration at which inhibition is half-maximal. Low readings indicate higher potency, high ones lower potency.

For the molecule `Nc1nc2[nH]c(S)nc2c(=O)[nH]1`, the inhibition in assay [1] was 18%. Besides, the Kd in assay [2] was greater than 100 µM. In the case of `COc1ccccc1C(=O)CSc1nc2nc(N)[nH]c(=O)c2[nH]1`, the inhibition in assay [1] was determined as 12%. For the molecule `Cc1ccccc1C(=O)CSc1nc2nc(N)[nH]c(=O)c2[nH]1`, the inhibition in assay [1] is 48%. Also, the IC50 in assay [3] amounted to 243 µM. Besides, in assay [2], the dissociation constant Kd was 18.9 µM. Regarding `N#Cc1ccc(C(=O)CSc2nc3nc(N)[nH]c(=O)c3[nH]2)cc1`, the inhibition in assay [1] was 68%. The molecule further registered a half-maximal inhibitory concentration (IC50) in assay [3] of 88 µM. In assay [2], the equilibrium dissociation constant (Kd) turned out to be 39 µM. `Cc1ccc(C(=O)CSc2nc3nc(N)[nH]c(=O)c3[nH]2)cc1` gave an inhibition in assay [1] of 80%. Besides, in assay [3], half-maximal inhibition (IC50) required 64 µM. Further, the Kd in assay [2] stood at 6.7 µM. For the molecule `Nc1nc2nc(SC(=O)c3ccc(F)cc3)[nH]c2c(=O)[nH]1`, the inhibition in assay [1] was 16%. Regarding `COc1ccc(C(=O)CSc2nc3nc(N)[nH]c(=O)c3[nH]2)cc1`, the inhibition in assay [1] was determined as 74%. In assay [3], this molecule returned an IC50 of 44 µM. For the same molecule, the Kd in assay [2] was determined as 14.5 µM. The molecule `Nc1nc2nc(SCCN3CCOCC3)[nH]c2c(=O)[nH]1` gave an inhibition in assay [1] of 7%. In assay [1], `Nc1nc2nc(SCC(=O)c3ccc(OCCN4CCOCC4)cc3)[nH]c2c(=O)[nH]1` gave an inhibition of 5%. With `Nc1nc(O)nc2nc[nH]c12` [ISOGUANINE], the Kd in assay [2] was 7.5 µM. Take `Nc1nc(O)c2nc(SCC(=O)N3CCOCC3)[nH]c2n1`: the inhibition in assay [1] worked out at 6%. `N#Cc1ccc(CSc2nc3nc(N)[nH]c(=O)c3[nH]2)cc1`: the result in assay [4] was inactive. This molecule also showed an inhibition in assay [1] of 53%. This molecule gave an IC50 in assay [3] of 254 µM. Also, the Kd in assay [2] stood at 29 µM. Regarding `Cc1nc2c(=O)[nH]c(N)nc2[nH]1`, the Kd in assay [2] was determined as 18 µM. Take `Nc1nc2nc[nH]c2c(=O)[nH]1` [GUANINE]: the Kd in assay [2] worked out at 38 µM. Regarding `Nc1nc2nc(SCC(=O)c3ccccc3)[nH]c2c(=O)[nH]1`, the result in assay [4] was inactive. In assay [1], this molecule displayed an inhibition of 75%. This molecule also displayed an IC50 in assay [3] of 139 µM. In addition, the Kd in assay [2] turned out to be 9.7 µM. In the case of `Nc1nc2[nH]cnc2c(=S)[nH]1`, the inhibition in assay [1] was found to be 51%.

The molecule `Cc1cccc(C(=O)CSc2nc3nc(N)[nH]c(=O)c3[nH]2)c1` displayed an inhibition in assay [1] of 77%. In assay [3], this molecule came in with an IC50 of 51 µM. Further, the equilibrium dissociation constant (Kd) in assay [2] was 5.9 µM. As to `NC1N=C(O)c2nc(CO)cnc2N1` (centres undefined), in assay [5], the outcome was Active. For `CC(Sc1nc2nc(N)[nH]c(=O)c2[nH]1)C(=O)c1ccccc1` (centres undefined), the inhibition in assay [1] is 10%.

On to `Nc1nc2[nH]cnc2c(=O)[nH]1`, for which, in assay [1], the inhibition turned out to be 48%. In assay [1], `Nc1nc2nc(SCC(=O)c3ccc(F)cc3)[nH]c2c(=O)[nH]1` yielded an inhibition of 73%. In assay [3], inhibition was half-maximal at 79 µM (IC50). For the same molecule, the Kd in assay [2] was 11.2 µM. In turn, `Nc1nc2nc(SCC(=O)c3ccc(O)cc3)[nH]c2c(=O)[nH]1` yielded an inhibition in assay [1] of 77%. In addition, in assay [3], half-maximal inhibition (IC50) was put at 82 µM. In addition, the Kd in assay [2] was found to be 5.8 µM. Regarding `Cc1ccc(C(=O)C(C)Sc2nc3nc(N)[nH]c(=O)c3[nH]2)cc1` (centres undefined), the inhibition in assay [1] amounted to 13%.
